Cytotoxicity data for 96 compounds are collected here from ChEMBL document CHEMBL4513216, “Probing the Open Global Health Chemical Diversity Library for Multistage-Active Starting Points for Next-Generation Antimalarials” (ACS Infect Dis, 2020).

The nature of this data set: Toxicity liver stage against HepG2, at 10uM. It counts as cell-based. Further details: test concentration 10 uM, cell line HepG2-A16-CD81EGFP. Conditions: human, HepG2-A16-CD81EGFP cells; read-out: INHIBITION
The method, boiled down:
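Uninfected HepG2-A16-CD81EGFP cells, 3 × 10^3 per well, 1536-well, plated on prespotted compound at 10 μM final, parasite-free screening media added to match infected plates; puromycin 10 μM positive, DMSO 0.5% negative; run in parallel with 48 h PbLuc assay at 37 °C, 5% CO2; viability by CellTiter-Glo luminescence, normalized to controls.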
On to `Cc1ccccc1N1CC2(CCN(Cc3nccn3C)C2)CC1=O` (stereo unspecified), for which the cytotoxicity at 10 µM is -81.3%.
As to `Cc1cc(=O)c2ccccc2n1CC1CCCN(C)C1` (stereo unspecified), the cytotoxicity at 10 µM was -5.82%.
With `Fc1cnc(N2CCCC3(CCN(Cc4ccoc4)C3)C2)nc1` (stereo unspecified), the cytotoxicity at 10 µM was -80.6%.
For `CSc1ccccc1C(=O)N1CCOC(CCN(C)C)C1` (stereo unspecified), the cytotoxicity at 10 µM turned out to be 7.46%.
For the compound `O=C1CCNc2ccccc2CN1Cc1ccco1`, the cytotoxicity at 10 µM was 1.22%.
Consider `CCCN(C1CCc2ccccc2C1)S(C)(=O)=O` (stereo unspecified), for which the cytotoxicity at 10 µM was 0.595%.
In the case of `COCCCN1C(=O)CC(N2CCN(c3ccc(F)cc3)CC2)C1=O` (stereo unspecified), the cytotoxicity at 10 µM came to 2.57%.
As for `Cn1cnnc1C1CCCN(C(=O)CCc2ccc3c(c2)OCO3)C1` (stereo unspecified), the cytotoxicity at 10 µM was 0.415%.
Take `CC(C)c1nc(O)c2nnn(C[C@H]3CCCN(Cc4cccs4)C3)c2n1`: the cytotoxicity at 10 µM was 10.8%.
Regarding `CC(=O)N1CCN(CC(C)(O)c2cccc(C(F)(F)F)c2)CC1` (stereo unspecified), the cytotoxicity at 10 µM is -14.6%.
Consider `Cc1ccc2c(c1)OC(C)(C)CC2NC(=O)C1CCN(S(C)(=O)=O)CC1` (stereo unspecified), for which the cytotoxicity at 10 µM was 1.93%.
For the compound `Cc1cc(-c2cc3nc(C)c(C)c(NCC4COCCO4)n3n2)no1` (stereo unspecified), the cytotoxicity at 10 µM is 8.97%.
As to `Cc1ccnc(C2(C)CCCN2C(=O)c2cnccn2)n1` (stereo unspecified), the cytotoxicity at 10 µM was -34%.
As for `CNc1nc(CNC(=O)Nc2ccccc2C(F)(F)F)cs1`, the figure is -0.896%; as for `CCNC(=O)C1CCCN(C(=O)Nc2cc(C#N)ccc2OCC)C1` (stereo unspecified), -1.71%; as for `Cc1cc(C(F)(F)F)nn1CC(C)C(=O)Nc1ccncc1` (stereo unspecified), -2.13%.
As to `O=C(NCCCO)Nc1cccc(I)c1`, the cytotoxicity at 10 µM is -6.1%.
Take `CC(=O)N1CCCC(C(=O)NCCOc2cc(C)cc(C)c2)C1` (stereo unspecified): the cytotoxicity at 10 µM was -3.43%.
As for `Cn1nc(CN2CCOCC2)c2c1CN(Cc1ccsc1)C2`, the figure is -145%; as for `CCc1ccc2nc(C)cc(C(=O)NC3CCC(=O)N(C)C3)c2c1` (stereo unspecified), -5.85%.
As to `CC(C)c1noc(CN2CCCC2c2noc(C(C)C)n2)n1` (stereo unspecified), the cytotoxicity at 10 µM is -5.89%.
As to `CN1CCCN(C[C@@H]2CN(C(=O)N3CCOCC3)C[C@@H]2CO)CC1`, the cytotoxicity at 10 µM is -7.43%.
As for `CCn1cc(CN2CCCC(COc3ccc(F)cc3)C2)cn1` (stereo unspecified), the figure is -59.6%.
Take `COCCn1c2c(ccc1=O)CCN(Cc1ccoc1)CC2`: the cytotoxicity at 10 µM was -134%.
With `Cc1cc(C)n(C2CCN(S(C)(=O)=O)CC2)n1`, the cytotoxicity at 10 µM is 15.7%.
Then `Cc1ccc(-c2nc(CNCC3CN(C)CCO3)cs2)o1` (stereo unspecified), with -9.16%.
For the compound `CCn1nc(C)cc1C(=O)N1CC[C@H](OC)[C@H]2CN(CC3CC3)C[C@H]21`, the cytotoxicity at 10 µM is -133%.
Regarding `Cc1cc(C(=O)Nc2ccc3c(c2)N(C)CCN(C)C3)on1`, the cytotoxicity at 10 µM was 7.34%.
Take `CCS(=O)(=O)NCC1OCCc2cn(CCOC)nc21` (stereo unspecified): the cytotoxicity at 10 µM amounted to 9.43%.
Consider `CN(C)CC(NC(=O)c1ccn(C)c(=O)c1)c1ccccc1` (stereo unspecified), for which the cytotoxicity at 10 µM was -5.85%.
Turning to `COc1ncccc1NC(=O)C1CCN(S(C)(=O)=O)CC1`, the cytotoxicity at 10 µM was -5.74%.
`CC(C)Oc1ccc(CNC(=O)CC(F)(F)F)cc1F`: the cytotoxicity at 10 µM is -1.08%.
`Fc1cccc(F)c1Cn1c(C2CCNCC2)cc2cccnc21`: the cytotoxicity at 10 µM was -3.4%.
For the compound `Cc1cnc(CNC(=O)c2cc3c(s2)CCN3S(C)(=O)=O)cn1`, the cytotoxicity at 10 µM is 2.22%.
`COc1ccc(OCc2sc(C3(O)CCCNCC3)nc2C)cc1` (stereo unspecified): the cytotoxicity at 10 µM was -3.66%.
Then `CN(C)C(=O)COCc1nn(C)c2c1CCN(Cc1ccco1)C2`, with -131%; and `CCN1CCC(NC(=O)CN2CCCC(NS(C)(=O)=O)C2)CC1` (stereo unspecified), with 2.94%.
In the case of `CCN(CC)CCn1cnc(-c2ccccc2)c1-c1cnn(CC)c1`, the cytotoxicity at 10 µM is 3.37%.
Turning to `Cc1ccc(NCCCNC(=O)C2CC3(CCNCC3)CN2C)nc1` (stereo unspecified), the cytotoxicity at 10 µM stood at 6.07%.
In the case of `CCn1nnc(NCc2ccccc2OCc2ccc(Cl)cc2)n1`, the cytotoxicity at 10 µM is -0.139%.
Then `CCS(=O)(=O)N1CCOC2(CCCN(c3ccccn3)C2)C1` (stereo unspecified), with 3.16%; and `C[C@@H]1CCC[C@H](C)N1CC(=O)N1CCc2[nH]c(-c3ccccc3)nc2C1`, with 4.02%; and `CCN(CC)c1ncnc2c1CCN(CC1CCOCC1)CC2`, with -81.5%.
Turning to `Cn1nnc2c(N3CC(C(=O)NCc4cccs4)C3)ncnc21`, the cytotoxicity at 10 µM came to 4.29%.
As to `CCc1nc(C)c(C(=O)NCCn2nc3ccccn3c2=O)s1`, the cytotoxicity at 10 µM was -9.42%.
With `CCCN(Cc1nccn1C)C(=O)C(CC)Nc1cccc(OC)c1` (stereo unspecified), the cytotoxicity at 10 µM was found to be 0.417%.
In the case of `COc1cccc(S(=O)(=O)CCN2CCN(CC(F)F)CC2)c1`, the cytotoxicity at 10 µM is -3.96%.
On to `COc1c(C2SCC(=O)Nc3[nH]ncc32)cc2c(c1OC)OCO2` (stereo unspecified), for which the cytotoxicity at 10 µM came to 0.219%.
Consider `CC(=O)NC(c1cc(F)ccc1F)C1CC1` (stereo unspecified), for which the cytotoxicity at 10 µM is -1.99%.
With `CCCc1nn(Cc2ccc(Br)s2)c(=O)o1`, the cytotoxicity at 10 µM was 3.81%.
Take `COc1cc(C(=O)NCCc2ccccc2OC)on1`: the cytotoxicity at 10 µM is 0.409%.
As for `Cn1cc(CC2CCN(C(=O)NCc3cccc(C#N)c3)C2)cn1` (stereo unspecified), the figure is -12.3%; as for `O=C(O)c1csc(S(=O)(=O)N2CCCc3ccc(F)cc32)c1`, 16.6%; as for `Cn1nc(C2CNCCO2)cc1CCOc1ccc(C(F)(F)F)cc1` (stereo unspecified), -7.54%.
Turning to `Cc1nc(CN2CC[C@@H]3O[C@@H](C(=O)N4CCOCC4)C[C@@H]32)cs1`, the cytotoxicity at 10 µM is 2.08%.
As for `CC(NCCN1CCC(N(C)C)CC1)c1ccc(F)cc1N(C)C` (stereo unspecified), the figure is -13%.
On to `CN(C)C(=O)N1CCCC2(CCN(Cc3ccc(Cl)c(F)c3)C2)C1` (stereo unspecified), for which the cytotoxicity at 10 µM was 7.07%.
As for `Cc1occc1C(=O)N1CCCn2cnc(CN3CCCC3=O)c2C1`, the figure is 4.24%; as for `O=C(c1ccc(-c2nc[nH]n2)cc1)N1CC[C@H](CO)[C@@H](O)C1`, 0.466%; as for `COc1ccccc1CC1CCN(C(=O)CCc2ccccn2)CC1`, -3.2%.
With `O=C(NC1CCCN(c2ccccc2F)C1)c1ccon1` (stereo unspecified), the cytotoxicity at 10 µM is -6.43%.
Then `Cc1noc(C(C)NC(=O)[C@@H](C)NC(=O)OC(C)(C)C)n1` (stereo partly specified), with 5.81%; and `Cc1cc(Nc2nc(C)cs2)nc(C2CCCCN2CCO)n1` (stereo unspecified), with 1.8%; and `O=C(CC1CC1)N1CCC2(CC1)CN(CCn1cccn1)C(=O)CO2`, with 1.75%.
For `CCN1C(=O)C[C@@H]2[C@@H]1CCN2S(=O)(=O)c1cccc(C)c1`, the cytotoxicity at 10 µM was 1.29%.
Take `COC(=O)c1cc(CN2CCN(c3nc(C)cnc3C)CC2)ccc1O`: the cytotoxicity at 10 µM turned out to be 0.171%.
As for `COc1ccc(C(CNC(=O)Nc2cc(C)nn2C)N(C)C)cc1` (stereo unspecified), the cytotoxicity at 10 µM is 3.31%.
As for `O=C(c1ccccn1)N1CCCN(Cc2nnc(C3CC3)o2)CC1`, the cytotoxicity at 10 µM was determined as 5.25%.
For `O=C(CN1CCc2cncnc2C1)N1CCc2sccc2C1`, the cytotoxicity at 10 µM turned out to be 11.9%.
Turning to `COc1ccc(N2CCC(C(=O)/N=c3/[nH]ccs3)CC2)nn1`, the cytotoxicity at 10 µM is -13.6%.
Turning to `Cc1nc(C2CCCN2C(=O)c2ccc3c(c2)nc(C)n3C)no1` (stereo unspecified), the cytotoxicity at 10 µM was -9.62%.
As to `CC(=O)N1CCC(c2ncc3c(n2)CCN(C(=O)c2ccccc2)C3)C1` (stereo unspecified), the cytotoxicity at 10 µM was -8.69%.
Consider `CCOCC(O)CN1CCN(C(=O)c2ccc(N(C)C)nn2)CC1` (stereo unspecified), for which the cytotoxicity at 10 µM was -13.1%.
Turning to `Cc1cnn(CC(C)NCc2csc(-c3cnn(C)c3)n2)c1` (stereo unspecified), the cytotoxicity at 10 µM was 5.32%.
Then `Cc1nc(Nc2ccc(Cl)cn2)sc1C(=O)NC(C)C`, with 14%.
In the case of `COc1cccc(CN(C)Cn2nc(C(C)(C)C)ccc2=O)c1`, the cytotoxicity at 10 µM turned out to be 1.12%.
For the compound `Cc1nc2cc(-c3nccn3C)nn2c(N2CCCC2)c1C`, the cytotoxicity at 10 µM was 4.53%.
For `CCn1ccnc1CN1CCCN(C(=O)c2cncnc2C)CC1`, the cytotoxicity at 10 µM turned out to be 5.65%.
In the case of `CC(=O)N1CCO[C@@H]2CN(S(=O)(=O)c3ccccc3F)C[C@@H]2C1`, the cytotoxicity at 10 µM stood at 12.6%.
Then `OC1CCN(Cc2ccc(CNc3ncc(Cl)cc3F)cc2)CC1`, with 9.96%; and `CC(C)CC(=O)N(C)Cc1nc(C(F)(F)F)cs1`, with 8.32%.
With `CC(C)(N)c1cn([C@@H]2c3ccccc3C3(CCNCC3)[C@H]2O)nn1`, the cytotoxicity at 10 µM was -4.67%.
As for `CNC(=O)[C@@]12CCC3(CCNCC3)[C@@H]1CN(S(C)(=O)=O)C2`, the figure is -2.86%; as for `CN1CCN(CC2CC2)C(=O)C12CCN(C(=O)c1ccnnc1)CC2`, 8.49%; as for `Cc1ccc(C)c(CC(=O)NC2CCCS(=O)(=O)C2)c1` (stereo unspecified), -7.52%.
In the case of `CC1=NOC2(CCN(Cc3c[nH]c4ccccc34)CC2)C1`, the cytotoxicity at 10 µM was determined as 4.54%.
`Cc1nc2c(c(N3CCC(O)(Cn4ccnc4)CC3)n1)CCNCC2`: the cytotoxicity at 10 µM came out at 1.37%.
Then `Cc1cnc(NCC(C)(C)N2CCOCC2)nc1`, with 5.68%; and `CCCNC1(c2ccc(Cl)cc2)CCOCC1`, with -0.0529%; and `CCN(CC)C(=O)CN1CCc2nc(C3CCNCC3)nc(NC)c2C1`, with -5.46%.
In the case of `O=C(COc1ccc(-n2cccn2)nn1)NC1CCCCC1`, the cytotoxicity at 10 µM was -1.03%.
As to `O=C1O[C@@H]2CN(Cc3cccc(F)c3)C[C@@H]2N1CCCN1CCOCC1`, the cytotoxicity at 10 µM is -9.9%.
For `O=C(c1ccccc1)N1CCO[C@@H]2CN(c3ncccn3)C[C@@H]2C1`, the cytotoxicity at 10 µM was -6.63%.
As for `O=C(NCCc1cnccn1)c1cccc(S(=O)(=O)NC2CCOC2)c1` (stereo unspecified), the figure is 6.3%; as for `Cc1ccc(NC2CCN(C(=O)CCc3nccs3)CC2)nn1`, -9.93%; as for `COc1cnc(CSc2nnc(C)s2)cc1OCC(=O)NC1CCCC1`, 3.43%.
